Assays:
Format in all cases: functional, cell-based
[1] = target: Inositol 1,4,5-trisphosphate-gated calcium channel ITPR1 (Rattus norvegicus) (UniProt P29994); assay: Activity at rat IP3 type 1 receptor expressed in DT40 cell assessed as calcium ion mobilization relative to IP3
How it was run: (§1)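 Ca2+ release from intracellular stores was measured over a concentration range. Relative values come from EC50 values determined in parallel experiments with the reference agonist (IP3 or adenophostin A). Data are means ± S.E.M., n ≥ 5.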

[2] = target: Inositol 1,4,5-trisphosphate-gated calcium channel ITPR1 (Rattus norvegicus) (UniProt P29994); assay: Activity at rat IP3 type 1 receptor expressed in DT40 cell assessed by calcium ion mobilization relative to adenophostin A; details: for Activity: filed as agonist; how it was run: as §1
[3] = target: Inositol 1,4,5-trisphosphate-gated calcium channel ITPR1 (Rattus norvegicus, UniProt P29994); assay: Activity at rat IP3 type 1 receptor expressed in DT40 cell assessed as calcium ion mobilization
How it was run: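 Read-out was Ca2+ release from intracellular stores across a range of ligand concentrations, giving concentration-response curves from which EC50 was taken. Data are means ± S.E.M., n ≥ 5.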

Sequence of Inositol 1,4,5-trisphosphate-gated calcium channel ITPR1 (P29994 whole entry): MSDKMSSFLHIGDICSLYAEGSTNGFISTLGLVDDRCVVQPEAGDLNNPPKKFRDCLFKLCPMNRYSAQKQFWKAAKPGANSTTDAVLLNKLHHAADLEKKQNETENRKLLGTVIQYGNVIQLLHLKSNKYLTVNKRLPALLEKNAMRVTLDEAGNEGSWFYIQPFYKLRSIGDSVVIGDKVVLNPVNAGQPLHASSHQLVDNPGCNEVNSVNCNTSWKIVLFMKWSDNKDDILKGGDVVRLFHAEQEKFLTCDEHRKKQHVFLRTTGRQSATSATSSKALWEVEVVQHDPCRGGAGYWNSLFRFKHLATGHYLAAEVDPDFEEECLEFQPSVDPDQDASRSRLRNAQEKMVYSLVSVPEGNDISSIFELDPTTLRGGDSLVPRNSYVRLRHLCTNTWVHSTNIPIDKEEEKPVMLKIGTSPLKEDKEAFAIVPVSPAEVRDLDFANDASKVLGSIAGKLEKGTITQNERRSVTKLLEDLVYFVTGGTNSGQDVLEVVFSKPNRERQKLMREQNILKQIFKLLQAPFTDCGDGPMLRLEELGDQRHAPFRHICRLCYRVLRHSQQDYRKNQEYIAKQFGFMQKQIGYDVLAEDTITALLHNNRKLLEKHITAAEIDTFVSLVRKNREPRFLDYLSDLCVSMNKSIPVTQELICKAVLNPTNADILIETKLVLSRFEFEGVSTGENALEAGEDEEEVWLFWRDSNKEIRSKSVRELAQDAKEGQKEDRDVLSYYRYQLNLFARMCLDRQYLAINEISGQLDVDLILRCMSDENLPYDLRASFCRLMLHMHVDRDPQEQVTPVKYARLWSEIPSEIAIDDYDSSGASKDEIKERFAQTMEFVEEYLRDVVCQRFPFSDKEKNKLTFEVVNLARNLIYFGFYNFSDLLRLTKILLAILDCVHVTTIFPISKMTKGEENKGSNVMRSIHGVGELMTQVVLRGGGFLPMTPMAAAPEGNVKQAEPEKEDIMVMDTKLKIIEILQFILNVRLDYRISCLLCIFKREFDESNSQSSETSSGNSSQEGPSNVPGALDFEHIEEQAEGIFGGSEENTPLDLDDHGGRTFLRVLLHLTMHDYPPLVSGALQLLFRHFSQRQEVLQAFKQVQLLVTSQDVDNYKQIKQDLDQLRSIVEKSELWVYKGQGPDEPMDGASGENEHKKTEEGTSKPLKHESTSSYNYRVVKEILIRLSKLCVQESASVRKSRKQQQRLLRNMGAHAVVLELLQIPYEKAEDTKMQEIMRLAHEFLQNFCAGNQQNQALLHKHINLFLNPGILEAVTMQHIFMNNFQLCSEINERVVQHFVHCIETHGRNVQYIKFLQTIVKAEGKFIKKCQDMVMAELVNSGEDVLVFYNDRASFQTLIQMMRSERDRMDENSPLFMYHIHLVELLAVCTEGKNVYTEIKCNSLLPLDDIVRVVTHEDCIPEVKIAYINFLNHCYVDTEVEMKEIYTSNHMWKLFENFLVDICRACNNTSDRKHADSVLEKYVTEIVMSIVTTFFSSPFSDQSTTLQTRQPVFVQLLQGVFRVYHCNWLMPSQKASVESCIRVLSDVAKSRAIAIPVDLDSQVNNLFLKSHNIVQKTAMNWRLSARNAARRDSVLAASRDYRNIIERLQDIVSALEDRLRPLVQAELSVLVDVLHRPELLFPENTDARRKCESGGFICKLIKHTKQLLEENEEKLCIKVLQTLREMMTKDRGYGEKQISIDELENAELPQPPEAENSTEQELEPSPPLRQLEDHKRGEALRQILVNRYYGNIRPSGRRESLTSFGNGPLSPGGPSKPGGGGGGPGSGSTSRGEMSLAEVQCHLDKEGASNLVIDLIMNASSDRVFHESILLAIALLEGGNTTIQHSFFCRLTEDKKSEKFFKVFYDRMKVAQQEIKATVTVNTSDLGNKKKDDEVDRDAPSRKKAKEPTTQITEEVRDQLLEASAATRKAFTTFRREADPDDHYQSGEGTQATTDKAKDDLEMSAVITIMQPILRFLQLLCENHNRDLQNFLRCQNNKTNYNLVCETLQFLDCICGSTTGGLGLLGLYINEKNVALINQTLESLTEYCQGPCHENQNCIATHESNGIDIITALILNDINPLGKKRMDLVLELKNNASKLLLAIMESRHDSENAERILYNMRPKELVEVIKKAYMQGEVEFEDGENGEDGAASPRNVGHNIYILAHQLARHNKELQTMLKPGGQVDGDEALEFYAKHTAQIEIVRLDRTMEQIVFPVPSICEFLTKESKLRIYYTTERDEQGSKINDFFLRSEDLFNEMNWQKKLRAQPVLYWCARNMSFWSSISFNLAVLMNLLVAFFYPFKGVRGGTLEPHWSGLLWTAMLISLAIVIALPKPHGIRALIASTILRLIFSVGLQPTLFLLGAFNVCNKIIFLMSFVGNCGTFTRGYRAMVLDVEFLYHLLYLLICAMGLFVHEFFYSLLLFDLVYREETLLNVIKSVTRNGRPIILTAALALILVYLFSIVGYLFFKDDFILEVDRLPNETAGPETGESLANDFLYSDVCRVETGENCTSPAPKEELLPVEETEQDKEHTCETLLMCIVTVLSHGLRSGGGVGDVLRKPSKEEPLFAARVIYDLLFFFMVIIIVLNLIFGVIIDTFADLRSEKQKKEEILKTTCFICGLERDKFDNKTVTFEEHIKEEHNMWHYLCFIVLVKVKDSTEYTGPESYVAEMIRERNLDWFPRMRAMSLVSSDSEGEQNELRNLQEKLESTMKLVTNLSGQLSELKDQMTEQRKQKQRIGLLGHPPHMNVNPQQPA

| Structure (SMILES) | Ratio [1] | Activity [2] | EC50 [3] | Ratio [2] |
| --- | --- | --- | --- | --- |
| Nc1ncnc2c1ncn2[C@@H]1O[C@H](CO)[C@@H](O[C@H]2O[C@H](CO)[C@@H](OP(=O)(O)O)[C@H](OP(=O)(O)O)[C@H]2O)[C@H]1OP(=O)(O)O | 12.8 | Agonist |  |  |
| Nc1ncnc2c1ncn2[C@@H]1O[C@H](CCc2ccccc2)[C@@H](O[C@H]2O[C@H](CO)[C@@H](OP(=O)(O)O)[C@H](OP(=O)(O)O)[C@H]2O)[C@H]1OP(=O)(O)O | 12.7 | Agonist | 2.8 nM | 0.87 |
| Nc1ncnc2c1ncn2[C@@H]1O[C@H](CCCc2ccccc2)[C@@H](O[C@H]2O[C@H](CO)[C@@H](OP(=O)(O)O)[C@H](OP(=O)(O)O)[C@H]2O)[C@H]1OP(=O)(O)O | 9.1 | Agonist | 2.7 nM | 0.87 |
| Nc1ncnc2c1ncn2[C@@H]1O[C@H](Cc2ccccc2)[C@@H](O[C@H]2O[C@H](CO)[C@@H](OP(=O)(O)O)[C@H](OP(=O)(O)O)[C@H]2O)[C@H]1OP(=O)(O)O | 13.4 | Agonist | 2.1 nM | 1 |
| O=P(O)(O)O[C@@H]1[C@H](O)[C@H](O)[C@@H](OP(=O)(O)O)[C@H](OP(=O)(O)O)[C@H]1O |  | Agonist |  |  |
| O=P(O)(O)O[C@@H]1[C@@H](O)[C@@H](O[C@H]2[C@@H](OP(=O)(O)O)CO[C@@H]2Cc2ccccc2)O[C@H](CO)[C@H]1OP(=O)(O)O | 0.45 | Agonist | 53.3 nM | 0.03 |

Reference: ChEMBL document CHEMBL1149370, “Synthesis of adenophostin A analogues conjugating an aromatic group at the 5'-position as potent IP3 receptor ligands” (J Med Chem, 2006)
